Active and inactive are the calls of the source. The rule behind the calls is not given here.
Key:
[1] = test system: Escherichia coli; test: Induction of photoactive porphyrins in Escherichia coli K-12 at 10 mM exposed to irradiation at 120 J.cm2 light by HPLC; type: functional, organism-based
Method in brief: (§1)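 Cells were loaded 4 h at 37°C in the dark with substrate in PBS (pH 6.5), in parallel with the PDI samples. 10 ml of suspension was pelleted and taken up in ethanol/DMSO/acetic acid (80:20:1). Cells were broken by five 5-s sonication pulses at 0°C and centrifuged. The supernatant was run on HPLC with a gradient (acetate buffer/acetonitrile to methanol/acetonitrile) and fluorescence detection (ex 407, em 620 nm). Total porphyrins are given as pmol·10⁻⁶ CFU.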

[2] = test system: Escherichia coli; test: Antibacterial activity against Escherichia coli K-12 assessed as reduction in microbial viability incubated at 10 mM followed by irradiation at 120 J.cm2 light; type: functional, organism-based
Method in brief: (§2)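 Log-phase cells (OD600 ~0.30) washed twice in PBS (0.1 N, pH 6.5), pelleted, resuspended in freshly made substrate in the same PBS and kept 4 h at 37°C in the dark with shaking. About 5 × 10⁷ bacteria in 2.5 ml were then exposed to white halogen light for 40 min (120 J·cm⁻²). CFU were counted by plating dilutions on Columbia agar. Survival = CFU/ml after PDI ÷ CFU/ml of initial sample; mean of n = 4 ± SD.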

[3] = test system: Escherichia coli; test: Antibacterial activity against Escherichia coli K-12 assessed as reduction in microbial viability incubated at <40 mM for 4 hrs under dark condition; type: functional, organism-based
Method in brief: (§3)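 Dark toxicity. Washed log-phase cells (OD600 ~0.30, PBS 0.1 N pH 6.5) were held 4 h at 37°C in the dark with shaking in substrate dissolved in the same PBS and were not illuminated. CFU were counted on Columbia agar. Survival = CFU/ml of nonilluminated sample ÷ CFU/ml of initial sample; mean of n = 4 ± SD.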

[4] = test system: Escherichia coli; test: Antibacterial activity against Escherichia coli K-12 assessed as reduction in microbial viability incubated at 0.1 mM followed by irradiation at 120 J.cm2 light; type: functional, organism-based; method in brief: as §2
[5] = test system: Escherichia coli; test: Antibacterial activity against Escherichia coli K-12 assessed as reduction in microbial viability incubated at 40 mM followed by irradiation at 120 J.cm2 light; type: functional, organism-based; method in brief: as §2
[6] = test system: Escherichia coli; test: Induction of photoactive porphyrins in Escherichia coli K-12 exposed to irradiation at 120 J.cm2 light by HPLC; type: functional, organism-based; method in brief: as §1
[7] = test system: Escherichia coli; test: Induction of photoactive porphyrins in Escherichia coli K-12 assessed as uroporphyrin level exposed to irradiation at 120 J.cm2 light by HPLC; type: functional, organism-based; method in brief: as §1
[8] = test system: Escherichia coli; test: Induction of photoactive porphyrins in Escherichia coli K-12 assessed as protoporphyrin level exposed to irradiation at 120 J.cm2 light by HPLC; type: functional, organism-based; method in brief: as §1
[9] = test system: Escherichia coli; test: Antibacterial activity against Escherichia coli K-12 assessed as reduction in microbial viability incubated at 40 mM for 4 hrs under dark condition; type: functional, organism-based; method in brief: as §3
[10] = test system: Escherichia coli; test: Antibacterial activity against Escherichia coli K-12 assessed as microbial survival fraction incubated at 0.1 mM followed by irradiation at 120 J.cm2 light relative to untreated control; type: functional; method in brief: as §2
[11] = test system: Escherichia coli; test: Antibacterial activity against Escherichia coli Ti05 assessed as microbial survival fraction incubated at 1 mM followed by irradiation at 120 J.cm2 light relative to untreated control; type: functional; method in brief: as §2
[12] = test system: Pseudomonas aeruginosa; test: Antibacterial activity against Pseudomonas aeruginosa assessed as microbial survival fraction incubated at 1 mM followed by irradiation at 120 J.cm2 light relative to untreated control; type: functional; method in brief: as §2
[13] = test system: Staphylococcus aureus; test: Antibacterial activity against methicillin resistant Staphylococcus aureus assessed as microbial survival fraction incubated at 10 mM followed by irradiation at 120 J.cm2 light relative to untreated control; type: functional
Method in brief: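 MRSA grown 48 h on Columbia sheep-blood agar, then overnight in tryptone soy broth at 37°C, brought to OD600 ~0.30 and washed twice in PBS pH 6.5. Cells were held with substrate in PBS for 4 h in the dark at 37°C with shaking. About 5 × 10⁷ bacteria were exposed to halogen white light for 40 min (120 J·cm⁻²). CFU were counted on Columbia agar; survival = N_PDI/N₀; mean of n = 4 ± SD.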

[14] = test system: Escherichia coli; test: Induction of photoactive porphyrins in Escherichia coli K-12 assessed as porphyrin level per 10^-6 CFU microbial load incubated at 0.1 mM followed by irradiation at 120 J.cm2 light relative to untreated control; type: functional; method in brief: as §1
[15] = test system: Escherichia coli; test: Induction of photoactive porphyrins in Escherichia coli Ti05 assessed as porphyrin level per 10^-6 CFU microbial load incubated at 1 mM followed by irradiation at 120 J.cm2 light relative to untreated control; type: functional; method in brief: as §1
[16] = test system: Pseudomonas aeruginosa; test: Induction of photoactive porphyrins in Pseudomonas aeruginosa assessed as porphyrin level per 10^-6 CFU microbial load incubated at 1 mM followed by irradiation at 120 J.cm2 light relative to untreated control; type: functional; method in brief: as §1
[17] = test system: Staphylococcus aureus; test: Induction of photoactive porphyrins in methicillin resistant Staphylococcus aureus assessed as porphyrin level per 10^-6 CFU microbial load incubated at 10 mM followed by irradiation at 120 J.cm2 light relative to untreated control; type: functional
Method in brief: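 MRSA was washed in PBS pH 6.5 and held with substrate in PBS for 4 h in the dark at 37°C with shaking; a separate fraction was taken for porphyrin analysis. Pellets were extracted in ethanol/DMSO/acetic acid (80:20:1), sonicated 5 × 5 s at 0°C and centrifuged. Supernatant went to gradient HPLC with fluorescence detection (excitation 407, emission 620 nm). Total porphyrins are expressed as pmol·10⁻⁶ CFU.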

[18] = test system: Escherichia coli; test: Induction of photoactive porphyrins in Escherichia coli K-12 assessed as porphyrin 7-CP level exposed to irradiation at 120 J.cm2 light by HPLC; type: functional, organism-based; method in brief: as §1
[19] = test system: Escherichia coli; test: Induction of photoactive porphyrins in Escherichia coli K-12 assessed as porphyrin 6-CP level exposed to irradiation at 120 J.cm2 light by HPLC; type: functional, organism-based; method in brief: as §1
[20] = test system: Escherichia coli; test: Antibacterial activity against Escherichia coli K-12 assessed as reduction in microbial viability incubated at 30 mM for 4 hrs under dark condition; type: functional, organism-based; method in brief: as §3
[21] = test system: Escherichia coli; test: Antibacterial activity against Escherichia coli K-12 assessed as microbial survival fraction incubated at 10 mM followed by irradiation at 120 J.cm2 light relative to untreated control; type: functional; method in brief: as §2
[22] = test system: Escherichia coli; test: Antibacterial activity against Escherichia coli Ti05 assessed as microbial survival fraction incubated at 10 mM followed by irradiation at 120 J.cm2 light relative to untreated control; type: functional; method in brief: as §2
[23] = test system: Pseudomonas aeruginosa; test: Antibacterial activity against Pseudomonas aeruginosa assessed as microbial survival fraction incubated at 10 mM followed by irradiation at 120 J.cm2 light relative to untreated control; type: functional; method in brief: as §2
[24] = test system: Escherichia coli; test: Induction of photoactive porphyrins in Escherichia coli K-12 assessed as porphyrin level per 10^-6 CFU microbial load incubated at 10 mM followed by irradiation at 120 J.cm2 light relative to untreated control; type: functional; method in brief: as §1
[25] = test system: Escherichia coli; test: Induction of photoactive porphyrins in Escherichia coli Ti05 assessed as porphyrin level per 10^-6 CFU microbial load incubated at 10 mM followed by irradiation at 120 J.cm2 light relative to untreated control; type: functional; method in brief: as §1
[26] = test system: Escherichia coli; test: Induction of photoactive porphyrins in Escherichia coli K-12 assessed as porphyrin 5-CP level exposed to irradiation at 120 J.cm2 light by HPLC; type: functional, organism-based; method in brief: as §1
[27] = test system: Pseudomonas aeruginosa; test: Induction of photoactive porphyrins in Pseudomonas aeruginosa assessed as porphyrin level per 10^-6 CFU microbial load incubated at 10 mM followed by irradiation at 120 J.cm2 light relative to untreated control

## CCCCCCCCOC(=O)CCC(=O)CN
[1]
  Activity: inactive
[2]
  growth inhibition (GI): inactive

## CCCCCCOC(=O)CCC(=O)CN
[1]
  Activity: inactive
[2]
  growth inhibition (GI): inactive

## CCCCCOC(=O)CCC(=O)CN
[1]
  Activity: inactive
[2]
  growth inhibition (GI): inactive

## CCCCOC(=O)CCC(=O)CN
[1]
  Activity: Active
[2]
  growth inhibition (GI): Active

## NCC(=O)CCC(=O)O [AMINOLEVULINIC ACID]
[3]
  growth inhibition (GI): inactive
[4]
  growth inhibition (GI): Active
[5]
  growth inhibition (GI): Active
[6]
  Activity: Active
[7]
  Activity: Active
[8]
  Activity: Active
[9]
  growth inhibition (GI): Active
[10]
  Ratio: 0.00048
[11]
  Ratio: 5e-05
[12]
  Ratio: 0.0019
[13]
  Ratio: 5e-06
[14]
  Activity: 7.5 pmol
[15]
  Activity: 5.4 pmol
[16]
  Activity: 34.5 pmol
[17]
  Activity: 6.6 pmol

## COC(=O)CCC(=O)CN [METHYL AMINOLEVULINATE]
[7]
  Activity: Active
[18]
  Activity: Active
[19]
  Activity: Active
[2]
  growth inhibition (GI): Active
[20]
  growth inhibition (GI): Active
[13]
  Ratio: 0.00078
[17]
  Activity: 2.5 pmol
[21]
  Ratio: 8.1e-06
[22]
  Ratio: 2e-05
[23]
  Ratio: 0.012
[24]
  Activity: 12.5 pmol
[25]
  Activity: 10.2 pmol
[26]
  Activity: Active
[27]
  Activity: 6 pmol

— ChEMBL document CHEMBL1255281, “Effects on gram-negative and gram-positive bacteria mediated by 5-aminolevulinic Acid and 5-aminolevulinic acid derivatives” (2008)
